GPR7 antagonist = GPR7 receptor antagonists, primary screen, cell-based, fluorescence, single concentration; GPR7-expressing cells, fluorescence antagonist assay; 290,000 tested, 1.1% active; Neuropeptides B/W receptor type 1 (Homo sapiens), P48145; inhibition, % at 4.4 µM; in the data active means inhibition above about 16%, passing the limit was not always enough;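 further: cells stimulated with the agonist NPW; 0% = agonist with vehicle and 100% = vehicle without agonist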
Target sequence (P48145 whole entry, looked up): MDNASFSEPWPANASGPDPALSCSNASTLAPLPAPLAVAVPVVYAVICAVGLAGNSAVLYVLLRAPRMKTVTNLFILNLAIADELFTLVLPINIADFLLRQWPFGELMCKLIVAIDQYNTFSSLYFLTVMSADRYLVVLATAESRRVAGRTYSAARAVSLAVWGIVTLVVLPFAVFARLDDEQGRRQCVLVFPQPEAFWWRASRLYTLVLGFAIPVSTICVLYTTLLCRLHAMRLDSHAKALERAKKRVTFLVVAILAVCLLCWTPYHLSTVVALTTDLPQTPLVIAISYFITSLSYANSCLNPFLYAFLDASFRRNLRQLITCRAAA
OX1R antag-1 = antagonists of human orexin 1 receptor (OX1R); Orexin/Hypocretin receptor type 1 (Homo sapiens), O43613; OX1R-expressing cells, FRET antagonist read-out; inhibition, % at 6.6 µM; 330,000 tested, 1.8% active; AID 485270, 2010; in the data active means inhibition mostly above about 38%, no sharp cut-off; inactive means mostly below about 40%;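 further: 0% = agonist challenge alone and 100% = reference antagonist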
OX1R antag-2 = OX1R (HCRTR1) antagonists, primary screen, fluorescence, CHO/OX1R cells, Fluo-8 calcium, orexin A; Orexin/Hypocretin receptor type 1 (Homo sapiens), O43613; Fluo-8 calcium fluorescence; inhibition, % at 5 µM; 330,000 tested, 0.43% active;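 active means inhibition above its plate's threshold, mean inhibition of all tested compounds on the plate plus 3 SD, cut at about 37% in these data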;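 further: 0% = orexin A challenge wells and 100% = SB-334867-A antagonist wells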
TAAR1 ag = human TAAR1 agonists, primary screen, Fluo-8 calcium fluorescence, CHO RD-HGA16 cells; Trace amine-associated receptor 1 (Homo sapiens), Q96RJ0; vehicle wells 0%, saturating PEA agonist 100%; activation, % at 3 µM; 360,000 tested, 0.99% active; AID 624467, 2012;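 active means activation above the mean activation of all test compounds in the run plus 3 SD, cut at about 38% in these data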
Target sequence (Q96RJ0 whole entry, looked up): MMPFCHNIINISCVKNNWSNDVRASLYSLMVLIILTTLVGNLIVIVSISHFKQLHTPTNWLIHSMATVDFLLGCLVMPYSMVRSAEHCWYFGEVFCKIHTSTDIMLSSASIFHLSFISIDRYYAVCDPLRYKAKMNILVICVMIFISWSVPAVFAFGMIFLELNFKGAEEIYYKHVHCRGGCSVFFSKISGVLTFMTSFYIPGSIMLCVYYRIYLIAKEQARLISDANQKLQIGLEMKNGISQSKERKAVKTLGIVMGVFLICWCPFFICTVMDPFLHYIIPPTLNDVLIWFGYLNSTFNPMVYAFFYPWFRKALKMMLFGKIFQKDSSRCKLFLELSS
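Test system: RD-HGA16 (CHO) cells co-expressing Gα16 and hTAAR1 | Doses: Single dose, 3 µM | Schedule: 17-24 h seeding, 75 min 37 °C dye, 30 min RT | Evaluation: % activation from peak over basal fluorescence ratio, DMSO-to-PEA scaled | Technique: Kinetic Fluo-8 calcium fluorescence | Benchmarks: Low control DMSO, high control PEA (EC100)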
TAAR1 antag = human TAAR1 antagonists, primary screen, Fluo-8 calcium fluorescence, CHO RD-HGA16 cells; 360,000 tested, 1.5% active; antagonist; inhibition, % at 3 µM; AID 624466, 2012;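 active means inhibition above a per-plate cutoff, the mean inhibition of test compounds on that plate plus 3 SD, cut at about 49% in these data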;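 further: 0% = DMSO plus EC80 beta-PEA response and 100% = DMSO alone without agonist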
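System: RD-HGA16 CHO cells with stable hTAAR1 and Gα16 | Probe or stimulus: EC80 β-phenethylamine stimulus | Dosing: 3 µM, single point | Times: Dye loading 75 min at 37 °C, then 30 min room temperature | Measured by: Fluo-8 calcium-sensitive fluorescence | Read-out basis: % inhibition of agonist calcium response | Replicates: n of 1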
CHO parental Ca = ATP-evoked calcium signal inhibitors, parental CHO, primary screen, counter-screen for OX1R antagonist project, cell-based, fluorescence, Fluo-8 calcium dye; inhibition, % at 5.6 µM; parental CHO-K1, ATP-induced calcium, Fluo-8 fluorescence; 330,000 tested, 0.63% active;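 active means inhibition above that plate's mean sample inhibition plus 3 SD, cut at about 26% in these data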;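 further: 0% = ATP-challenged DMSO wells and 100% = DMSO wells without ATP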
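Material: parental CHO cells / Compound: single nominal dose of 5.6 µM per compound / Signal: Fluo-8 fluorescence / Replicates: singlicate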
OX1R HTRF confirm = OX1R (HCRTR1) antagonists, confirmation, cell-based, HTRF. OX1R-expressing cells, HTRF antagonist assay. inhibition, % at 6.6 µM. 1,800 tested, 49% active. shares compounds with OX1R antag-1. AID 492964, 2010; in the data active means inhibition above about 55%;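 further: CHO cells expressing OX1R stimulated with orexin A at about EC80; 0% = agonist challenge alone and 100% = reference antagonist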
CHO-K1 HTRF = signal inhibition in parental CHO-K1 cells, counter-screen for OX1R antagonist project, cell-based, HTRF. shares compounds with OX1R antag-1. HTRF counterscreen. inhibition, % at 6.6 µM. 1,800 tested, 48% active. AID 493232, 2011; in the data active means inhibition above about 17%;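 further: 0% = agonist challenge with vehicle and 100% = vehicle alone without agonist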
Numbers without * were called inactive; nt = not tested or not shown; + = active, no number. Shown are actives, neighbours in structure and some others; about 4.5% of the full set was active somewhere.

SMILES	GPR7 antagonist	OX1R antag-1	OX1R antag-2	TAAR1 ag	TAAR1 antag	CHO parental Ca	OX1R HTRF confirm	CHO-K1 HTRF
O=c1/c(=C/c2ccc([N+](=O)[O-])cc2)sc2n1CCCN=2	13.2	169.1*	-9.5	6.4	7.6	-3.3	61.1*	84.2*
Cc1cccc(S(=O)(=O)NC(=O)C2(C)CCN2C(=O)C2(c3ccc(Cl)cc3)CCC2)c1 (stereo not drawn)	nt	nt	nt	1.0	7.4	nt	nt	nt
O=C(NCCN1CCOCC1)c1cc(Sc2ccccc2Cl)nc2ccccc12	2.4	91.3*	19.5	5.1	6.3	-16.0	90.0*	3.2
CCc1nc(SCC(=O)c2ccccc2)c2ccccc2n1	1.4	41.0	-53.8	14.8	18.9	-46.9	nt	nt
CC[C@@H](NCCCn1ccc(NC(=O)OCc2ccccc2)nc1=O)c1ccccc1	nt	nt	nt	1.0	4.3	nt	nt	nt
O=c1c[n+]([O-])c2ccccc2n1OCc1c(F)cccc1F	-12.5	81.3*	1.0	3.5	2.6	-9.5	53.7	52.8*
Cc1cc(NC(=O)CSCC(=O)OCC(=O)c2ccc(Br)cc2)no1	nt	nt	nt	8.0	-17.0	nt	nt	nt
O=C(NC1CCCCCCC1)c1cc(COc2ccc3ncccc3c2)on1	-2.8	nt	nt	2.0	19.9	nt	nt	nt
O=C(CN1CCN(c2ccc(O)cc2)CC1)Nc1cc([N+](=O)[O-])ccc1Cl	-3.7	79.1*	8.5	6.5	9.8	-7.1	31.9	46.9*
CCOC(=O)c1c(=O)n(O)c2ccc(OC)cc2[n+]1[O-]	-5.6	118.2*	14.4	12.3	2.8	4.4	30.0	62.0*
Cn1cc(C(=O)N/N=C/c2ccc([N+](=O)[O-])cc2)c2ccccc21	5.5	9.0	-11.2	-0.4	3.7	-12.7	nt	nt
O=C(Nc1ccccc1F)c1csc([C@@H]2C[C@H](O)[C@@H](CO)O2)n1	nt	nt	nt	1.9	-22.8	nt	nt	nt
CC1CCCN(C(=O)c2ccc(S(=O)(=O)N3CCC(c4nc5ccccc5s4)CC3)cc2)C1 (stereo not drawn)	-9.9	9.8	-21.2	6.7	-6.3	-5.2	nt	nt
Cc1nnc(N/N=C/c2cc(C)n(-c3ccc(F)cc3)c2C)n1N	7.9	91.6*	-8.2	-0.7	-10.2	-9.8	17.0	11.6
CC(C)(C)n1cnnc1Sc1ncccc1[N+](=O)[O-]	-10.3	84.5*	-9.4	2.9	-8.2	-5.7	31.5	29.4*
COc1ccc(-c2csc3nc(C)nc(N4CCCCC4)c23)cc1OC	-3.2	15.8	-20.6	0.6	4.8	-14.1	nt	nt
Cc1ccc2c(COC(=O)CNC(=O)c3ccco3)cc(=O)oc2c1C	nt	13.4	-11.2	2.1	-3.8	-17.7	nt	nt
CC(=O)Nc1ccc(NC(=O)c2ccc(COc3ccccc3Br)o2)cc1	15.0	nt	nt	3.9	10.7	nt	nt	nt
COc1ccc(OC)c(C(c2nnnn2Cc2ccco2)N2CCN(C)CC2)c1 (stereo not drawn)	18.9	22.0	-14.2	1.3	-18.5	-12.5	nt	nt
O=C(NCc1ccco1)c1cc([N+](=O)[O-])cc([N+](=O)[O-])c1	-10.7	118.3*	-4.0	3.2	2.1	2.3	54.9*	69.0*
Cc1ccc(Oc2c(C(N)=O)cc([N+](=O)[O-])cc2[N+](=O)[O-])cc1	1.4	104.6*	-3.3	1.8	0.1	-2.8	79.6*	76.5*
CCOC(=O)c1c(C)oc2ccc(O)c(CN(C)C)c12	-1.9	9.2	-16.0	7.0	4.5	-11.5	nt	nt
COc1ccccc1/C=N/N1C(=O)c2cccc3cccc(c23)C1=O	0.0	96.7*	-8.4	0.5	-2.7	-7.3	48.3	55.0*
CCN(CC(=O)Nc1ccc(NC(C)=O)cc1)C(=O)c1cc(-c2ccccc2)nn1-c1ccccc1	nt	3.9	-35.9	7.5	-10.4	-7.5	nt	nt
COc1nc(Cl)cn(-c2ccc(C)cc2)c1=O	0.8	19.1	-7.0	-2.6	3.6	-2.4	nt	nt
SMILES	GPR7 antagonist	OX1R antag-1	OX1R antag-2	TAAR1 ag	TAAR1 antag	CHO parental Ca	OX1R HTRF confirm	CHO-K1 HTRF
COc1cccc(N(C(=O)CCl)C(C(=O)NCCc2ccccc2)c2cccs2)c1 (stereo not drawn)	-5.0	8.1	-15.4	33.9	0.5	-9.3	nt	nt
COCCCNC(=O)c1cc2c(=O)n3cccc(C)c3nc2n(C(C)C)c1=N	-4.8	81.4*	-19.4	0.8	6.4	-3.9	47.9	37.6*
Cc1nonc1C(=O)N/N=C/c1ccc([N+](=O)[O-])o1	-4.4	144.0*	-8.3	7.7	4.7	2.4	51.9	80.8*
COc1cccc2cc(C(=O)NCc3ccccn3)c(=O)oc12	-5.3	115.8*	-6.7	5.8	7.5	-3.7	33.3	33.6*
O=c1c[n+]([O-])c2ccccc2n1OCc1ccccn1	-6.3	128.6*	-7.7	4.8	-2.3	5.8	40.1	54.8*
COc1ccc(-c2cc(C(=O)NCC(c3ccccc3)N(C)C)c3ccccc3n2)cc1OC (stereo not drawn)	-18.1	6.7	-32.5	12.0	26.7	-18.5	nt	nt
Cc1ccc(NC(=O)CSc2nnnn2C2CCCC2)cc1S(=O)(=O)N1CCOCC1	nt	10.9	-1.9	3.2	6.6	-12.3	nt	nt
O=C(Nc1ccc2nc3ccccc3nc2c1)c1ccccc1	-4.2	86.2*	27.1	10.5	22.0	-9.6	92.7*	9.8
O=C1C(=O)c2ccccc2C(O)=C1CCCCl	-1.8	80.2*	-10.0	nt	nt	-7.0	77.4*	96.3*
CC(=O)Nc1c([N+](=O)[O-])cc2[nH]c(=O)[nH]c2c1[N+](=O)[O-]	-1.1	185.5*	-11.9	1.2	0.3	-3.0	50.0	71.2*
O=C(c1ccccc1NS(=O)(=O)c1cccc([N+](=O)[O-])c1)N1CCCC1	-14.9	77.9*	-0.1	-0.1	-4.8	-10.7	20.3	6.7
c1ccc(-c2cnn3nnnc3n2)cc1	-2.8	+	-2.4	16.6	9.8	-7.7	71.2*	115.1*
COc1cc(/C=N/NC(=O)CCn2nnc3ccccc32)ccc1O	-1.3	14.4	22.3	4.7	7.7	-8.9	nt	nt
O=C1N[C@@H](Cc2ccccc2)COC(=O)[C@H](Cc2ccc(F)cc2)C/C=C\C[C@H]1CC(=O)N(CCO)Cc1ccccc1	nt	1.9	8.5	7.1	33.0	-30.2	nt	nt

From PubChem
